Assay results published in ChEMBL document CHEMBL1123269, “Synthesis and antitumor activity of certain 3-beta-D-ribofuranosyl-1,2,4-triazolo[3,4-f]-1,2,4-triazines related to formycin prepared via ring closure of a 1,2,4-triazine precursor” (1986).

What was measured:
Assay type in all cases: functional
[1] = test system: CCRF-CEM; test: Concentration that produced 50% inhibition of CCRF-CEM leukemia tumor cell growth was determined; conditions: Homo sapiens, read-out: ID50 (the source's name)
In short: (§1)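 Assay in CCRF-CEM human T-lymphoblastic leukemia cells (mycoplasma-free; suspension in RPMI-1640, 10% fetal bovine serum, 20 mM Hepes). Seeded at 5 × 10⁴ cells/mL with compound at 0.1–100 μM final in 0.5-log steps, triplicate, for 92 h at 37 °C in humidified 5% CO₂. Electronic cell count gave growth as % of control (Me₂SO-matched where relevant). ID₅₀ was taken from the plot.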

[2] = test system: L1210; test: Concentration that produced 50% inhibition of L1210 leukemia tumor cell growth was determined; conditions: Mus musculus, read-out: ID50 (the source's name)
In short: (§2)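 L1210 murine lymphocytic leukemia cells, mycoplasma-free, grown in suspension in RPMI-1640 with 10% fetal bovine serum and 20 mM Hepes. Inoculum 5 × 10⁴ cells/mL with compound at 0.1–100 μM final (0.5-log steps), in triplicate. Incubated 48 h at 37 °C, humidified 5% CO₂. Growth was measured by Coulter count as % of untreated control, or of a matched Me₂SO control. ID₅₀ was read from the %-control vs concentration plot.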

[3] = Concentration that produced 50% inhibition of WIL2 leukemia tumor cell growth was determined; conditions: Homo sapiens, read-out: ID50 (the source's name)
In short: (§3)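 WIL2 human B-lymphoblastic leukemia cells were kept mycoplasma-free in suspension culture in RPMI-1640 with 10% fetal bovine serum and 20 mM Hepes. Triplicate wells held 5 × 10⁴ cells/mL and compound at 0.1–100 μM final (0.5-log dilutions), for 72 h at 37 °C in 5% CO₂. Coulter cell counts gave growth as % of untreated or Me₂SO-matched controls. ID₅₀ came from the concentration plot.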

[4] = test system: CCRF-CEM; test: Concentration that produced 50% inhibition of CCRF-CEM leukemia tumor cell growth was determined at 100 uM; conditions: Homo sapiens; in short: as §1
[5] = test system: L1210; test: Concentration that produced 50% inhibition of L1210 leukemia tumor cell growth was determined at 100 uM; conditions: Mus musculus; in short: as §2
[6] = Concentration that produced 50% inhibition of WIL2 leukemia tumor cell growth was determined at 100 uM; conditions: Homo sapiens; in short: as §3

IC50 [1] [µM] | IC50 [2] [µM] | Structure (SMILES) | IC50 [3] [µM] | inhibition at 100 µM [4] [%] | inhibition at 100 µM [5] [%] | inhibition at 100 µM [6] [%]
8.4 | 31.6 | O=C1N=CN=C2C([C@@H]3O[C@H](CO)[C@@H](O)[C@H]3O)=NNC12 (stereo partly drawn) | 7.5 | – | – | –
67 | – | Nc1nn2c([C@@H]3O[C@H](CO)[C@@H](O)[C@H]3O)nnc2c(=S)[nH]1 | – | – | – | –
– | 7 | O=c1[nH]cnn2c([C@@H]3O[C@H](CO)[C@@H](O)[C@H]3O)nnc12 | 15 | – | – | –
5 | 6.3 | Nc1ncnn2c([C@@H]3O[C@H](CO)[C@@H](O)[C@H]3O)nnc12 | 7.3 | – | – | –
44.7 | 16.3 | Nc1nc(N)c2nnc([C@@H]3O[C@H](CO)[C@@H](O)[C@H]3O)n2n1 | 45.8 | – | – | –
– | – | Nc1nn2c([C@@H]3O[C@H](CO)[C@@H](O)[C@H]3O)nnc2c(=O)[nH]1 | – | 30 | 47 | 35
6.1 | 27.6 | Nc1ncnc2c([C@@H]3O[C@H](CO)[C@@H](O)[C@H]3O)[nH]nc12 [FORMYCIN] | 6.2 | – | – | –
